The list is not random: actives were taken first. Their share in the collection is about 1.5%.
EBI2 antag: EBI2 receptor antagonists, beta-arrestin recruitment, primary screen, cell-based, luminescence, 7a,25-OHC stimulation, uHTS; G-protein coupled receptor 183 (Homo sapiens), P32249; 7a,25-OHC stimulated; inhibition, % at 5 µM; actives 0.81% (n = 360,000); AID 651636, 2012; in the data active means inhibition above about 38%;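 further: enzyme fragment complementation signal reports receptor beta-arrestin coupling in cells; 0% = agonist plus DMSO wells and 100% = wells without agonist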
Target sequence (P32249 whole entry, looked up, the tested form may be a part): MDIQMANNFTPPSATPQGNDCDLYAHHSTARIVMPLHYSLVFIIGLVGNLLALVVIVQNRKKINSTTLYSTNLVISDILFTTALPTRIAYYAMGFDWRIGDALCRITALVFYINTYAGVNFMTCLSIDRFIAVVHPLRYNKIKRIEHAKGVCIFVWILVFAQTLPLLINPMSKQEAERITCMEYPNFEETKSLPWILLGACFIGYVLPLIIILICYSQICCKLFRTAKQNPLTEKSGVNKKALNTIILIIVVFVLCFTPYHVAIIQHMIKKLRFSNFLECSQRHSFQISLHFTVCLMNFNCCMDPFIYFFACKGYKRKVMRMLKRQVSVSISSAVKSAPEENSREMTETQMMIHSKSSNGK
APJ ag: agonists of human apelin receptor APJ, primary screen, CHO-K1 cells, PathHunter beta-arrestin, luminescence; P35414; 0% DMSO wells, 100% apelin; activation, % at 20 µM; actives 0.11% (n = 330,000);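 active means activation more than six SD over the plate average, tested at 20 µM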;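 further: 0% = DMSO alone and 100% = apelin-13 at 10 nM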
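Incubation: overnight seeding, 90 min compound at 25 °C, 1 h detection; test system: PathHunter CHO-K1 APJ (AGTRL-1) beta-arrestin reporter cells; amount: 1000 cells/well; doses: one dose, 20 µM compound, 1% DMSO; measured by: beta-gal luminescence; measure: agonist-driven arrestin binding to APJ; benchmarks: negative DMSO alone, positive Apelin-13 at 10 nM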
CCR6 antagonist: CCR6 receptor antagonists, primary screen, cell-based, CHO-K1, luminescence, beta-arrestin, uHTS; C-C chemokine receptor type 6 (Homo sapiens), P51684; CHO-K1 CCR6 PathHunter beta-arrestin, CCL20-stimulated; inhibition, % at 20 µM; actives 0.49% (n = 340,000);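 active means compounds whose inhibition of the agonist-driven luminescence signal at 20 µM reaches about 50%, limit read from the data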;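 further: cells stimulated with CCL20 at 14 nM final; plate controls were DMSO with CCL20 for no effect and DMSO without agonist for full effect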
Target sequence (P51684 whole entry, looked up): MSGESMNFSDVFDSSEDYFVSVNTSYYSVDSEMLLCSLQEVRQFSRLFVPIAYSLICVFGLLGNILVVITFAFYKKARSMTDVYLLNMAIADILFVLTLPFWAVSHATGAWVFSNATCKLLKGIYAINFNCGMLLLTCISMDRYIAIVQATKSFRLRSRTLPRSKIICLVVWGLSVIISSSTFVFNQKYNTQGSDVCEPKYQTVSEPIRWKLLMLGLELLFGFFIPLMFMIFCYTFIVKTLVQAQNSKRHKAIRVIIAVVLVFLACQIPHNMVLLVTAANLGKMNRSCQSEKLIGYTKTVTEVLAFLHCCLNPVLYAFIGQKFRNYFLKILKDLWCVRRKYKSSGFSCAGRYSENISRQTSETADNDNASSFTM
CXCR6 inh: CXCR6 receptor inhibitors, primary screen, cell-based, beta-arrestin, luminescence, CHO-K1 PathHunter, 1536-well; inhibition, % at 20 µM; C-X-C chemokine receptor type 6 (Homo sapiens), O00574; actives 0.36% (n = 360,000); in the data active means inhibition above about 34%, passing the limit was not always enough;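 further: antagonist mode with CXCL16 agonist at 10 nM final; 0% = 10 nM CXCL16 with DMSO and 100% = unstimulated wells without agonist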
APJ antagonist: antagonists of human apelin receptor APJ, primary screen, CHO-K1 cells, beta-arrestin complementation, luminescence. P35414. inhibition, % at 20 µM. actives 0.32% (n = 330,000);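 active means inhibition above about 40% at 20 µM, limit read from the data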;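 further: cells challenged with 10 nM apelin-13 agonist together with compound; plate controls were apelin-13 plus DMSO wells for no effect and DMSO wells lacking apelin-13 for full effect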
CXCR6 antag conf: CXCR6 receptor antagonists, confirmation, cell-based, single concentration, beta-arrestin, luminescence; inhibition, % at 20 µM; actives 65% (n = 700); shares compounds with CXCR6 inh; CHO-K1 CXCR6 PathHunter beta-arrestin; AID 602409, 2012;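 active means mean inhibition over four retests above 40%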;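 further: receptor stimulated with 10 nM CXCL16 agonist; beta-galactosidase fragment complementation upon beta-arrestin recruitment to receptor; plate controls were CXCL16 plus DMSO for no effect and DMSO without CXCL16 for full effect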
EBI2 antag conf: EBI2 antagonist hit retest, beta-arrestin, confirmation, cell-based, single concentration, luminescence, 7a,25-OHC stimulation; shares compounds with EBI2 antag; inhibition, % at 5 µM; AID 651997, 2013; 7a,25-OHC antagonism; actives 29% (n = 2,400);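 active means inhibition of at least 50%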
EBI2 ag: EBI2 agonist activity of antagonist hits, confirmation, counter-screen for EBI2 antagonist project, cell-based, single concentration, agonist mode, luminescence | shares compounds with EBI2 antag | EBI2-expressing cells, 60 min; 0% vehicle, 100% 7α,25-dihydroxycholesterol control | activation, % at 5 µM | 2,400 tested, under 10 active;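 active means activation of at least 50%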
bGal cs: E. coli beta-galactosidase enzyme inhibition, confirmation, counter-screen for EBI2 antagonist project, biochemical, luminescence, single concentration; shares compounds with EBI2 antag; purified beta-galactosidase, luminescent Galacton Star, 15 min; inhibition, % at 5 µM; actives 1% (n = 2,400); AID 652176, 2013;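 active means replicate-average signal at least 3 plate SD below neutral wells, shown as high inhibition, flagging enzyme-inhibiting false positives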;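 further: 0% = DMSO wells with enzyme and 100% = wells lacking enzyme; higher means stronger loss of beta-gal luminescence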
* = called active by the depositor.

How did CC(C)[C@H](NC(=O)OC(C)(C)C)c1nnc(S(=O)(=O)Cc2c(F)cccc2Cl)o1 do in these assays?
EBI2 antag: 8.2; APJ ag: 5.1; CCR6 antagonist: 63.1*; CXCR6 inh: 62.8*; APJ antagonist: 27.4; CXCR6 antag conf: 61.5*

How did COC(=O)C1Cc2ccccc2CN1S(=O)(=O)c1ccc(C)cc1 (configuration not stated) do in these assays?
EBI2 antag: 7.8; APJ ag: 1.2; CCR6 antagonist: -0.1; CXCR6 inh: 7.2; APJ antagonist: -10.4

How did CCc1ccc(N(CC(=O)N2CCCCCC2)S(C)(=O)=O)cc1 do in these assays?
EBI2 antag: 5.9; APJ ag: -3.3; CCR6 antagonist: 4.0; CXCR6 inh: -4.0; APJ antagonist: -13.9

Results for CCC(=O)c1cn([C@H](CCC(OC)OC)CC(=O)OC(C)(C)C)cc1CC ?
EBI2 antag: 14.3; APJ ag: -4.6; CCR6 antagonist: 11.5; CXCR6 inh: 2.1; APJ antagonist: 1.4

Results for C/C(=N\NC(=O)c1cc(-c2cccs2)nc2ccccc12)c1ccccn1 ?
EBI2 antag: 66.0*; APJ ag: -8.0; CCR6 antagonist: 29.3; CXCR6 inh: 44.7*; APJ antagonist: 39.2; CXCR6 antag conf: 44.0*; EBI2 antag conf: 48.3; EBI2 ag: -2.7; bGal cs: -9.8

How did Cc1ccc(NC(=S)NNc2ncc(C(F)(F)F)cc2Cl)cc1 do in these assays?
EBI2 antag: 42.3*; APJ ag: -2.0; CCR6 antagonist: 90.4*; CXCR6 inh: 77.5*; APJ antagonist: -18.2; CXCR6 antag conf: 58.2*; EBI2 antag conf: 32.6; EBI2 ag: -1.2; bGal cs: 15.0

How did Cc1n[nH]c(=S)n(NC(=O)CC(=O)Nn2c(=S)[nH]nc(C)c2=O)c1=O do in these assays?
EBI2 antag: 44.4*; APJ ag: -2.5; CXCR6 inh: 103.1*; APJ antagonist: 9.8; CXCR6 antag conf: 115.0*; EBI2 antag conf: 21.6; EBI2 ag: -4.2; bGal cs: 17.0*

Results for Cc1ccc(N2CCN(c3ccc(C)cc3)C2c2cccnc2)cc1 ?
EBI2 antag: 68.2*; APJ ag: 2.8; CCR6 antagonist: 19.1; CXCR6 inh: -9.5; APJ antagonist: -22.4; EBI2 antag conf: 28.2; EBI2 ag: -0.4; bGal cs: -11.8

What do the screens show for `COc1ccc(-c2c(C(=O)c3ccccc3)[nH]c(N)c2C(=O)c2ccccc2)cc1OC`?
EBI2 antag: 3.1; CXCR6 inh: 41.5*; CXCR6 antag conf: 41.2*

Results for CCCNC(=O)c1nnsc1S(=O)(=O)c1ccc(Cl)cc1 ?
EBI2 antag: 11.7; APJ ag: -3.4; CCR6 antagonist: 74.0*; CXCR6 inh: 64.9*; APJ antagonist: 23.2; CXCR6 antag conf: 83.2*

What do the screens show for `CN(CC(=O)Nc1ccc(OC(F)(F)F)cc1)C(=O)Cc1cccs1`?
EBI2 antag: 4.3; APJ ag: -1.5; CCR6 antagonist: 3.7; CXCR6 inh: -0.4; APJ antagonist: -0.3

What do the screens show for `Cn1c(NCc2ccco2)nc2c1c(=O)n(Cc1ccc(Cl)c(Cl)c1)c(=O)n2C`?
EBI2 antag: 46.1*; APJ ag: 5.1; CCR6 antagonist: -0.3; CXCR6 inh: 9.6; APJ antagonist: -7.7; EBI2 antag conf: 35.0; EBI2 ag: 0.1; bGal cs: 6.3

What do the screens show for `O=C(CC1CCCC1)Nc1ccc(Cl)c(S(=O)(=O)N2CCOCC2)c1`?
EBI2 antag: 7.9; APJ ag: 2.0; CCR6 antagonist: 1.0; CXCR6 inh: -18.4; APJ antagonist: 7.6

Results for O=[N+]([O-])c1ccc(N/N=C/c2sc(N3CCOCC3)nc2-c2ccccc2)c(S(=O)(=O)Nc2ccc(Cl)cc2)c1 ?
EBI2 antag: 51.5*; CCR6 antagonist: 83.0*; CXCR6 inh: 51.7*; CXCR6 antag conf: 61.6*; EBI2 antag conf: 30.3; EBI2 ag: -1.5; bGal cs: 12.5

How did O=C(c1ccco1)N1N=C(c2ccc(Br)cc2)CC1c1ccco1 (configuration not stated) do in these assays?
EBI2 antag: 0.0; APJ ag: -3.7; CCR6 antagonist: 6.0; CXCR6 inh: 11.6; APJ antagonist: 0.8

How did CCOc1ccc(S(=O)(=O)NCCC(=O)N2CC=C(c3ccccc3)CC2)cc1 do in these assays?
EBI2 antag: 1.1; APJ ag: -0.8; CCR6 antagonist: 9.4; CXCR6 inh: -3.1; APJ antagonist: 1.2

How did COc1cc([N+](=O)[O-])cc(/C=C2/SC(=S)N(Cc3ccccc3)C2=O)c1O do in these assays?
EBI2 antag: 11.4; CCR6 antagonist: 44.6; CXCR6 inh: 39.2

What do the screens show for `COc1ccccc1NC(=O)CSc1nncs1`?
EBI2 antag: -3.5; APJ ag: 4.6; CCR6 antagonist: -1.9; CXCR6 inh: 2.5; APJ antagonist: -3.2

How did CN1C(=O)[C@H](Cc2ccc([N+](=O)[O-])cc2)NC1=S do in these assays?
EBI2 antag: 3.7; APJ ag: -9.1; CCR6 antagonist: 32.8; CXCR6 inh: 19.1; APJ antagonist: 26.9

What do the screens show for `COCCOC(=O)c1c(NC(=O)CN2CCCc3ccccc32)sc(C(N)=O)c1C`?
EBI2 antag: 75.9*; APJ ag: -2.9; CCR6 antagonist: -1.6; CXCR6 inh: -4.7; APJ antagonist: 3.2; EBI2 antag conf: 49.4; EBI2 ag: 1.2; bGal cs: -1.3

Results for CCC(CC)C(=O)N(C)c1c(C)nc2c(OCc3ccc(Cl)cc3Cl)cccn12 ?
EBI2 antag: 47.3*; CXCR6 inh: 50.8*; CXCR6 antag conf: 23.5; EBI2 antag conf: 45.7; EBI2 ag: -1.2; bGal cs: 8.3

Results for O=C(c1ccc2c(c1)OCO2)N1CCN(S(=O)(=O)c2ccc(Br)cc2Cl)CC1 ?
EBI2 antag: 52.1*; APJ ag: -0.3; CCR6 antagonist: 8.4; CXCR6 inh: 1.9; APJ antagonist: -5.2; EBI2 antag conf: 23.5; EBI2 ag: -1.8; bGal cs: -6.8

Results for CC(=O)NC(C)c1ccc(C(=O)CSc2nnc(C3CC3)n2C2CC2)cc1 (configuration not stated) ?
EBI2 antag: 3.2; APJ ag: -5.3; CCR6 antagonist: 7.7; CXCR6 inh: 4.6; APJ antagonist: 0.1
